Screens (PubChem BioAssay)
PRMT1 FP inh: PRMT1 methyltransferase inhibitors, primary screen, biochemical, fluorescence polarization; Protein arginine N-methyltransferase 1 (Homo sapiens), Q99873; recombinant PRMT1, activity-based probe fluorescence polarization; inhibition, % at 2.79 µM; 370,000 tested, 1.3% active;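 active = inhibition above about 21% made by adding two undisclosed values, limit read from the data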
Target sequence (Q99873 whole entry, looked up): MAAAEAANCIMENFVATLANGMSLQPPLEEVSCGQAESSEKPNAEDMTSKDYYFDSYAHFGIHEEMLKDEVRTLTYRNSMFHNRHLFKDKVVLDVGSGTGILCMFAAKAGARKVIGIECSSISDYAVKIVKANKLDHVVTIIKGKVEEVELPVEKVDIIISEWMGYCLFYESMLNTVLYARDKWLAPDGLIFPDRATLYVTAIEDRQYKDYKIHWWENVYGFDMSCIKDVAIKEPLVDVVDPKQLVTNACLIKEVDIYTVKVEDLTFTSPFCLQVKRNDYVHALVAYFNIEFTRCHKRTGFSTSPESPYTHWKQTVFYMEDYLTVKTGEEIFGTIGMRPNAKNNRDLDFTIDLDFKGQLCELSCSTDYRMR
LEDGF integ inh: blockers of LEDGF/p75-dependent integrase strand transfer – biochemical, TR-FRET, high throughput, primary screen; AID 743269, 2014; TR-FRET IN-LEDGF/p75 DNA integration, Eu/Cy5; 370,000 tested, 0.64% active; inhibition, % at 3.7 µM;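 active = inhibition above the screen-wide mean plus 3 SD, cut at about 13% in these data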;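 note: signal is the Cy5 over europium emission ratio at 671 and 618 nm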
MBD2 inh: inhibitors of MBD2 binding to methylated DNA, primary screen, biochemical, TR-FRET, DNA-binding domain, human | 370,000 tested, 0.31% active | MBD2 binding to methylated oligonucleotide | Methyl-CpG-binding domain protein 2 (Homo sapiens), Q9UBB5 | inhibition, % at 4.4 µM; in the data active = inhibition above about 13%
RBBP9 inhibitor: human RBBP9 inhibitors, primary screen, biochemical, fluorescence polarization, FP-Rh probe, HTS. Serine hydrolase RBBP9 (Homo sapiens), O75884. recombinant RBBP9. inhibition, % at 7.94 µM. 220,000 tested, 0.2% active. AID 1515, 2009;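 active = inhibition above the campaign mean of all tested compounds plus 3 SD, cut at about 14% in these data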
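System: RBBP9 protein / Quantity: 2.5 µM RBBP9 dispensing solution, before mixing / Also added: Serine-hydrolase probe FP-Rh, 375 nM pre-mixing / Dosing: 7.94 µM single dose, 0.794% DMSO / Timing: enzyme-compound preincubation 30 min, then probe labeling 45 min, 25 °C / Signal: FP readout at 525/598 nm / Controls: DMSO-treated enzyme wells and wells lacking RBBP9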
UHRF1 binding: UHRF1 methylated DNA binding inhibitors, primary screen, counter-screen for MBD2 inhibitor project, biochemical, TR-FRET, human UHRF1, single concentration. UHRF1 binding to methylated oligo. inhibition, % at 4.4 µM. 370,000 tested, 0.75% active. AID 687016, 2013; in the data active = inhibition above about 21%;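 note: UHRF1 SRA domain binding a hemimethylated CpG hairpin DNA probe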
ABHD5-PLIN5 inh: ABHD5-PLIN5 interaction inhibitors, primary screen, cell lysate, split luciferase complementation, luminescence | Perilipin-5 (Homo sapiens) + 1-acylglycerol-3-phosphate O-acyltransferase ABHD5 (Homo … | Split G. princeps luciferase complementation, 4 h | inhibition, % at 4 µM | 360,000 tested, 0.78% active | AID 602281, 2012;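 active = inhibition above the mean inhibition across every tested compound plus 3 SD, cut at about 22% in these data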
ABHD5-PLIN5 conf: ABHD5-PLIN5 interaction inhibitors, confirmation, biochemical, luminescence | shares compounds with ABHD5-PLIN5 inh | inhibition, % at 4 µM | 2,200 tested, 67% active | AID 651612, 2012; in the data active = inhibition above about 23%
HNF4 split-luc: HNF4 dimerization inhibitors, counter-screen for ABHD5-PLIN5 interaction inhibitor project, biochemical, split-luciferase complementation, luminescence; inhibition, % at 4 µM; AID 651674, 2012; shares compounds with ABHD5-PLIN5 inh; 2,200 tested, 77% active;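 active = mean inhibition across replicate wells exceeding the computed hit threshold, cut at about 13% in these data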;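 note: light from luciferase halves that rejoin when HNF4 fusion proteins dimerize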
Hits are given with their value; n = inactive; x = no result shown. In the library only some 3.1% were active in any assay of this set; here they are far more common.

SMILES	PRMT1 FP inh	LEDGF integ inh	MBD2 inh	RBBP9 inhibitor	UHRF1 binding	ABHD5-PLIN5 inh	ABHD5-PLIN5 conf	HNF4 split-luc
COc1ccc(-n2c(SCC(=O)c3ccc4ccccc4c3)nnc2-c2ccccc2)cc1	n	n	n	x	n	x	x	x
CCOC(=O)/C(=C/c1c(C)n(C)c2ccc([N+](=O)[O-])cc12)C(C)=O	n	n	n	n	n	46	83	76
CC(=O)Oc1ccc(C23c4ccccc4C2(OC(C)=O)c2cc(OC(C)=O)ccc23)cc1 (configuration not stated)	n	n	n	x	n	99	102	53
O=C1C=CC2C3C(=O)N(c4ccccc4)C(=O)C3C1N2Cc1ccccc1 (configuration not stated)	24	n	n	x	n	90	100	103
CCC[n+]1c2ccccc2cc2ccccc21	n	n	n	x	n	72	94	84
CC(C)(C)c1ccc(S(=O)(=O)NCC2CCN(C(=O)C(=O)c3cccs3)CC2)cc1	n	n	n	x	n	x	x	x
C[C@@H]1OC(C2CCCCC2)N(C)[C@H]2C[C@H]3c4cc(N5CCOCC5)ccc4CCN3C[C@@H]12 (some centres not stated)	n	n	n	x	n	x	x	x
CCN1CCN(Cc2ccc(NC(=O)c3cccc(-c4ccc5nc(NC(=O)C6CC6)sc5n4)c3)cc2C(F)(F)F)CC1	n	n	n	x	n	x	x	x
O=C(O)c1cc(C(=O)O)cc(N2C(=O)c3ccccc3C2=O)c1	n	n	n	x	n	x	x	x
CCCCC(=O)Nc1cccc(C(=O)Nc2ccccc2C(=O)O)c1	n	n	n	n	n	95	n	n
CCOC(=O)N/N=C/c1ccccc1F	n	n	n	n	n	n	x	x
CC(=O)C1=C(O)C(=O)N(c2ccc(C(=O)O)cc2)C1c1ccccc1 (configuration not stated)	n	n	n	n	n	n	x	x
CCn1c(=N)c(S(=O)(=O)c2ccc(Cl)cc2)cc2c(=O)n3ccccc3nc21	x	x	x	n	x	x	x	x
CC(C)[C@H](NS(=O)(=O)c1ccccc1)C(=O)OCC(=O)N1N=C(c2ccc(Cl)cc2)CC1c1ccco1 (some centres not stated)	n	n	n	n	n	24	48	56
O=C(NCc1ccccc1)[C@@H]1CCCN1C(=O)[C@H]1CCCN1C(=O)N1CCCCC1	n	n	n	x	n	x	x	x
CC(NC(=O)/C=C/c1ccco1)c1nc2ccccc2n1Cc1cccc(Cl)c1 (configuration not stated)	n	n	n	n	n	26	37	58
Cc1cccc(C(=O)Nc2nc3ncccn3c2-c2ccc(F)c(F)c2)c1	n	n	n	x	n	x	x	x
CCCCc1c(-c2ccccc2OC)ncn1Cc1cc(F)ccc1F	n	n	n	x	n	x	x	x
COc1cc(CNc2ccc3c(c2)CCC3)cc(OC)c1O	n	n	n	n	n	39	57	89
COc1cccc(NC(=O)C2C3C=CC(O3)C2C(=O)O)c1 (configuration not stated)	n	n	n	x	n	n	x	x
COc1cccc(/C=C/C(=O)c2ccc(NS(=O)(=O)c3ccc(C)cc3)cc2)c1	n	n	n	n	n	32.1	79.5	61.4
